The values that follow come from article PMC9326885 (Journal of Food and Drug Analysis, 2017).

Series [1] is described as follows: Effect of intravenous IS on the elimination of intravenous PSP in rats. It counts as in vivo, rat. The note with it: for AUC(0-t) / clearance / MRT: male, Sprague-Dawley, rat, serum, iv, 5 mg/kg, mean ± S.E., n = 6; for AUC(0-t): AUC0-1440, area under concentration-time curve to 1440 min; for clearance: Cl, the clearance; for MRT: the mean residence time. Put shortly: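 Male Sprague–Dawley rats (370–420 g), fasted 12 h, received IV PSP 5.0 mg/kg with or without IV IS 10.0 mg/kg in a crossover design with a 1-week washout. Blood was drawn at 30–1440 min and serum was deproteinized with methanol and basified with NaOH. Absorbance was read at 560 nm (calibration 0.39–12.5 μg/mL). Noncompartmental analysis; paired t-test.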

Series [2] is described as follows: Effect of oral indican on the pharmacokinetics of oral MTX in rats. In kind it is in vivo, rat. The conditions noted are these: mean ± S.E., n = 5; for MRT: male, Sprague-Dawley, rat, serum, po, the mean residence time. Put shortly: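 Male Sprague–Dawley rats (330–400 g), fasted 12 h, were given oral MTX 5.0 mg/kg alone or with oral indican 20.0 or 40.0 mg/kg in a parallel design. Serum MTX was measured by fluorescence polarization immunoassay (calibrated 0–1.0 μmol/L, LLOQ 0.01 μmol/L). Noncompartmental analysis: Cmax observed, AUC by trapezoidal rule to last point. Groups compared by one-way ANOVA with Scheffe's test.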

The conditions of series [3]: by OATs- and MRPs-mediated transports; cited from earlier work.
Where [4] appears, read: intravenous bolus of PSP 5.0 mg/kg alone.
Setting [5] is: intravenous bolus of PSP 5.0 mg/kg with intravenous bolus of IS 10.0 mg/kg.

Structures can show the parent of a compound that is named as a salt. Marks after values point to notes of the source that are not given here.

With `O=S(=O)(O)Oc1c[nH]c2ccccc12` [IS, indoxyl sulfate], the “Effect on the elimination of PSP (serum profiles)” value in series [1] (intravenous IS 10.0 mg/kg with intravenous PSP 5.0 mg/kg) is given as “inhibited”.
Turning to `CN(Cc1cnc2nc(N)nc(N)c2n1)c1ccc(C(=O)N[C@@H](CCC(=O)O)C(=O)O)cc1` [MTX, Methotrexate], the MRT is 5.26 h in series [2] (5 mg/kg, oral MTX 5.0 mg/kg alone); 17 h in series [2] (oral MTX 5.0 mg/kg coadministered with indican 20.0 mg/kg); 16 h in series [2] (oral MTX 5.0 mg/kg coadministered with indican 40.0 mg/kg). The “AUC0-2880, area under concentration-time curve to 2880 min” value in series [2] (oral MTX 5.0 mg/kg alone) is 63.6 ± 6.9^a μmole•min/L. The “Fraction of MTX excreted via urine” value in series [3] is “More than 80%”.
In series [1] (setting [4]), `O=S1(=O)OC(c2ccc(O)cc2)(c2ccc(O)cc2)c2ccccc21` [PSP, phenolsulfonphthalein] gave an AUC(0-t) of 21300 ng·h/mL, a clearance of 3.1 ± 0.4 mL/min/kg and an MRT of 6.67 h. In series [1] (setting [5]), this compound showed an AUC(0-t) of 64700 ng·h/mL, a clearance of 1 ± 0.3 mL/min/kg and an MRT of 9.54 h.
